Source: ChEMBL document CHEMBL1649444, “Omeprazole antagonizes virulence and inflammation in Salmonella enterica-infected RAW264.7 cells” (Antimicrob Agents Chemother, 2009)
Active and inactive are the calls of the source. The calls are words filed in the database; no cut-off is given here.

Legend:
RAW264.7 [1] = assay: Induction of apoptosis in mouse RAW264.7 cells assessed as early apoptotic cells at 200 uM after 16 hrs using annexin V-propidium iodide staining by flow cytometry; assay type: cell-based; conditions: raw264.7, 16 h
Method in brief: (§1)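 RAW264.7 cells kept 16 h with or without compound in DMSO. Cells stained with annexin V-FITC plus propidium iodide and analysed by flow cytometry. Populations given as percent of all cells counted, with standard deviations.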

Salmonella typhimurium [2] = assay: Antimicrobial activity against Salmonella enterica Typhimurium 14028 infected in RAW 264.7 cells assessed as delayed degradation of IkappaB-alpha in infected cells at 200 uM after 20 mins postinfection by Immunoblotting relative to untreated control; assay type: functional, organism-based; conditions: Salmonella enterica subsp. enterica serovar Typhimurium
Salmonella typhimurium [3] = assay: Antimicrobial activity against sseF gene-deficient Salmonella enterica Typhimurium 14028 infected in RAW 264.7 cells assessed as growth inhibition at 200 uM after 2 to 16 hrs postinfection by viable counting relative to untreated control
Salmonella typhimurium [4] = assay: Antimicrobial activity against Salmonella enterica Typhimurium 14028 infected in RAW 264.7 cells assessed as growth inhibition at 200 uM treated 4 hr postinfection measured after 16 hrs of postinfection by flow cytometry; assay type: functional, organism-based; conditions: Salmonella enterica subsp. enterica serovar Typhimurium
Salmonella typhimurium [5] = assay: Antimicrobial activity against Salmonella enterica Typhimurium 14028 infected in RAW 264.7 cells assessed as decrease in IL-6 secretion from infected cells at 200 uM after 16 hrs postinfection by ELISA relative to untreated control; assay type: functional, organism-based; conditions: Salmonella enterica subsp. enterica serovar Typhimurium
Salmonella typhimurium [6] = assay: Antimicrobial activity against Salmonella enterica Typhimurium 14028 infected in RAW 264.7 cells assessed as inhibition of inducible nitric oxide synthase expression in infected cells at 200 uM by Immunoblotting relative to untreated control; assay type: functional, organism-based; conditions: Salmonella enterica subsp. enterica serovar Typhimurium
Salmonella typhimurium [7] = assay: Antimicrobial activity against sseG gene-deficient Salmonella enterica Typhimurium 14028 infected in RAW 264.7 cells assessed as growth inhibition at 200 uM after 2 to 16 hrs postinfection by flow cytometry relative to untreated control; assay type: functional, Salmonella enterica subsp. enterica serovar Typhimurium
Salmonella typhimurium [8] = assay: Antimicrobial activity against sifA gene-deficient Salmonella enterica Typhimurium 14028 infected in RAW 264.7 cells assessed as growth inhibition at 200 uM after 2 to 16 hrs postinfection by flow cytometry relative to untreated control; assay type: functional, organism-based; conditions: Salmonella enterica subsp. enterica serovar Typhimurium
RAW264.7 [9] = assay: Induction of apoptosis in mouse RAW264.7 cells assessed as necrotic cells at 200 uM after 16 hrs using annexin V-propidium iodide staining by flow cytometry; assay type: cell-based; conditions: raw264.7, 16 h; method in brief: as §1
Salmonella typhimurium [10] = assay: bacteriostatic activity against Salmonella enterica Typhimurium 14028 infected in RAW 264.7 cells assessed as decrease intracellular bacteria at 200 uM after 16 hrs postinfection by GFP-based fluorescent reduction assay; assay type: functional, organism-based; conditions: Salmonella enterica subsp. enterica serovar Typhimurium
Salmonella typhimurium [11] = assay: Antimicrobial activity against Salmonella enterica Typhimurium 14028 infected in RAW 264.7 cells assessed as decrease in bacterial growth yield at 200 uM after 16 hrs postinfection by flow cytometry in presence of 10 ug/ml of intracellular replication inhibitor tetracycline; assay type: functional, organism-based; conditions: Salmonella enterica subsp. enterica serovar Typhimurium
Salmonella typhimurium [12] = assay: Bacteriostatic activity against Salmonella enterica Typhimurium 14028 infected in RAW 264.7 cells assessed as decrease in bacterial growth yield at 200 uM after 16 hrs postinfection by flow cytometry; assay type: functional, organism-based; conditions: Salmonella enterica subsp. enterica serovar Typhimurium
RAW264.7 [13] = assay: Cytotoxicity against mouse RAW264.7 cells at 200 uM by LDH release assay; assay type: cell-based; conditions: raw264.7, 200 µM
Salmonella typhimurium [14] = assay: Antimicrobial activity against Salmonella enterica Typhimurium 14028 infected in RAW 264.7 cells assessed as delayed degradation of IkappaB-alpha in infected cells at 200 uM after 40 mins postinfection by Immunoblotting relative to untreated control; assay type: functional, organism-based; conditions: Salmonella enterica subsp. enterica serovar Typhimurium
Salmonella typhimurium [15] = assay: Antimicrobial activity against Salmonella enterica Typhimurium 14028 infected in RAW 264.7 cells assessed as decrease in segregation of plasmid at 200 uM; assay type: functional, organism-based; conditions: Salmonella enterica subsp. enterica serovar Typhimurium
RAW264.7 [16] = assay: Induction of apoptosis in mouse RAW264.7 cells assessed as late apoptotic cells at 200 uM after 16 hrs using annexin V-propidium iodide staining by flow cytometry; assay type: cell-based; conditions: raw264.7, 16 h; method in brief: as §1
Salmonella typhimurium [17] = assay: Antimicrobial activity against Salmonella enterica Typhimurium 14028 infected in RAW 264.7 cells assessed as growth inhibition at 200 uM treated 3 hr before infection measured after 16 hrs of postinfection by flow cytometry; assay type: functional, organism-based; conditions: Salmonella enterica subsp. enterica serovar Typhimurium
Salmonella typhimurium [18] = assay: Antimicrobial activity against ssaV gene-deficient Salmonella enterica Typhimurium 14028 infected in RAW 264.7 cells assessed as growth inhibition at 200 uM after 2 to 16 hrs postinfection by flow cytometry relative to untreated control; assay type: functional, organism-based; conditions: Salmonella enterica subsp. enterica serovar Typhimurium
Salmonella typhimurium [19] = assay: Antimicrobial activity against Salmonella enterica Typhimurium 14028 infected in RAW 264.7 cells assessed as growth inhibition at 200 uM treated 6 hr postinfection measured after 16 hrs of postinfection by flow cytometry; assay type: functional, organism-based; conditions: Salmonella enterica subsp. enterica serovar Typhimurium
Salmonella typhimurium [20] = assay: Antimicrobial activity against Salmonella enterica Typhimurium 14028 infected in RAW 264.7 cells assessed as decrease in TNF-alpha secretion from infected cells at 200 Um after 16 hrs postinfection by ELISA relative to untreated control; assay type: functional, organism-based; conditions: Salmonella enterica subsp. enterica serovar Typhimurium
Salmonella typhimurium [21] = assay: Antimicrobial activity against Salmonella enterica Typhimurium 14028 infected in RAW 264.7 cells assessed as inhibition of bacterial replication at 100 nM treated 30 mins before infection measured after 2 to 16 hrs postinfection by flow cytometry; assay type: functional, organism-based; conditions: Salmonella enterica subsp. enterica serovar Typhimurium
RAW264.7 [22] = assay: Induction of apoptosis in mouse RAW264.7 cells assessed as necrotic cells at 100 nM after 16 hrs using annexin V-propidium iodide staining by flow cytometry; assay type: cell-based; conditions: raw264.7, 16 h, 0.1 µM
Method in brief: (§2)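 RAW264.7 cells cultured with compound for 16 h, DMSO as control. Cells stained with annexin V-FITC plus propidium iodide and analysed by flow cytometry. Populations given as percentages of all cells counted, with standard deviations.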

Salmonella typhimurium [23] = assay: Antimicrobial activity against Salmonella enterica Typhimurium 14028 infected in RAW 264.7 cells assessed as […] nitric oxide production in infected cells at 100 nM; assay type: functional, organism-based; conditions: Salmonella enterica subsp. enterica serovar Typhimurium
Method in brief: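 Nonactivated RAW264.7 cells infected with opsonized (10% preimmune BALB/c serum, 30 min, 37°C) noninvasive-grown S. Typhimurium 14028 at MOI 10; cells pretreated 30 min before infection, then fresh medium. 1 h infection, 45 min gentamicin 50 μg/ml, then 10 μg/ml maintenance. NO measured as nitrite in medium by Griess reagent, OD 525 nm against sodium nitrite standards.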

Salmonella typhimurium [24] = assay: Bactericidal activity against Salmonella enterica Typhimurium 14028 infected in RAW 264.7 cells assessed as decrease in bacterial growth yield at 100 nM after 16 hrs postinfection by flow cytometry in presence of 10 ug/ml of intracellular replication inhibitor tetracycline; assay type: functional, organism-based; conditions: Salmonella enterica subsp. enterica serovar Typhimurium
RAW264.7 [25] = assay: Induction of apoptosis in mouse RAW264.7 cells assessed as early apoptotic cells at 100 nM after 16 hrs using annexin V-propidium iodide staining by flow cytometry; assay type: cell-based; conditions: raw264.7, 16 h, 0.1 µM; method in brief: as §2
RAW264.7 [26] = assay: Cytotoxicity against mouse RAW264.7 cells at 100 nM by LDH release assay; assay type: cell-based; conditions: raw264.7, 0.1 µM
Method in brief: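 RAW264.7 cells cultured with compound for 16 h. LDH released into the culture medium measured chromogenically with a cytotoxicity detection kit. Triplicates, repeated at least twice; paired t test.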

RAW264.7 [27] = assay: Cytotoxicity against mouse RAW264.7 cells assessed as change vacuolar pH at 200 uM using acridine orange stain by fluorescent microscope; assay type: cell-based; conditions: raw264.7, 200 µM
Method in brief: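 RAW264.7 cells treated with compound, then stained with acridine orange, whose fluorescence shifts upon protonation. Intravacuolar orange staining scored by fluorescence microscopy as acidified vacuoles.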

RAW264.7 [28] = assay: Induction of apoptosis in mouse RAW264.7 cells assessed as late apoptotic cells at 100 nM after 16 hrs using annexin V-propidium iodide staining by flow cytometry; assay type: cell-based; conditions: raw264.7, 16 h, 0.1 µM; method in brief: as §2

`COc1ccc2[nH]c([S+]([O-])Cc3ncc(C)c(OC)c3C)nc2c1` (stereo not drawn) [OMEPRAZOLE] was tested, and the Activity (RAW264.7 [1]) was 25.3%, the Activity (Salmonella typhimurium [2]) was “inactive” and the “fold change (FC)” value (Salmonella typhimurium [3]) was 2. The Activity (Salmonella typhimurium [4]) was “Active”, the Activity (Salmonella typhimurium [5]) was “inactive” and the Activity (Salmonella typhimurium [6]) was “inactive”. For the same compound, the “fold change (FC)” value (Salmonella typhimurium [7]) was 2, the Activity (Salmonella typhimurium [8]) was “inactive” and the Activity (RAW264.7 [9]) was 0.1%. For the same compound, the Activity (Salmonella typhimurium [10]) was “Active”, the Activity (Salmonella typhimurium [11]) was “inactive” and the Activity (Salmonella typhimurium [12]) was “Active”. The Activity (RAW264.7 [13]) was “Non-toxic”, the Activity (Salmonella typhimurium [14]) was “inactive” and the Activity (Salmonella typhimurium [15]) was “Active”. The Activity (RAW264.7 [16]) was 15.8%, the Activity (Salmonella typhimurium [17]) was “Active” and the Activity (Salmonella typhimurium [18]) was “inactive”. For the same compound, the Activity (Salmonella typhimurium [19]) was “Active” and the Activity (Salmonella typhimurium [20]) was “inactive”.
With `CO/C1=C\C(C)=C\[C@@H](C)[C@@H](O)[C@@H](C)C/C(C)=C/C=C/[C@H](OC)[C@@H]([C@@H](C)[C@@H](O)[C@H](C)[C@@]2(O)C[C@@H](O)[C@H](C)[C@@H](C(C)C)O2)OC1=O` [BAFILOMYCIN A1] the Activity (Salmonella typhimurium [21]) was “Active”, the Activity (RAW264.7 [22]) was 0.4% and the Activity (Salmonella typhimurium [23]) was “Active”. For the same compound, the Activity (Salmonella typhimurium [24]) was “Active”, the Activity (RAW264.7 [25]) was 29.2% and the Activity (RAW264.7 [26]) was “Toxic”. The Activity (RAW264.7 [27]) was “Toxic” and the Activity (RAW264.7 [28]) was 31.5%.
